Published values from different studies.
Lines come from different studies, so protocols differ.
Observed: enzyme activity
Mode: inhibitor
SRC: Proto-oncogene tyrosine-protein kinase Src (SRC, Homo sapiens, UniProt P12931)
SRC T341M: Proto-oncogene tyrosine-protein kinase Src (SRC, Homo sapiens, UniProt P12931, T341M)

Structure (SMILES)	target	method	concentration	remaining activity
Cc1[nH]c(/C=C2\C(=O)Nc3ccc(F)cc32)c(C)c1C(=O)N[C@H]1CCN(C(=O)N(C)C)C1	SRC		0.1 µM	109%
Nc1nc(Nc2ccccc2)sc1C(=O)c1c(F)cccc1F	SRC		10 µM	47%
Cc1sc(C(=O)NC2COC2)cc1-n1cc(NC(=O)Nc2c(F)cccc2Cl)cn1	SRC		10 µM	96.6%
Cc1cnc(NC2CCOCC2)nc1-n1cnc(C(=O)NC(CN)c2cc(F)cc(Cl)c2)c1 (stereo not drawn)	SRC T341M	radiometric	1 µM	103%
O=c1cc(-c2cccc3c2Sc2ccccc2S3)oc(N2CCOCC2)c1	SRC		0.5 µM	106%
CC(C)(C)c1nc2c(s1)c1nc(N)ncc1c1ccc(NS(=O)(=O)c3c(F)cccc3F)c(F)c12	SRC	radiometric	1 µM	89%
CCN(CC)c1ccc(C2=NNC(=O)CC2C)cc1[N+](=O)[O-] (stereo not drawn)	SRC		10 µM	94%
COc1cc(Nc2cnc(C#N)c(O[C@H](C)CN(C)C)n2)ncc1-c1cnn(C)c1	SRC	radiometric	10 µM	72%
Cc1ccc(NC(=O)c2ccc(C)c(C(F)(F)F)c2)cc1C#Cc1nn(C2CCC(O)CC2)c2ncnc(N)c12 (stereo not drawn)	SRC T341M		10 µM	20%
Oc1cccc(-c2nc(N3CCOCC3)c3oc4ncccc4c3n2)c1	SRC		10 µM	99%
Nc1nc(NC2CCCCC2)sc1C(=O)c1ccccc1	SRC		10 µM	99%
O=C(Nc1cnn(-c2csc(C(=O)NC3COC3)c2)c1)Nc1ccccc1Cl	SRC		5 µM	91.1%
